pIC50: −log10 of the molar value. Where “and” joins values, the source holds several entries; their conditions need not be identical. Equal values may be shown once. Calls of active or inactive are those of the source. No cut-off for these calls is given here.

The test system of data set [1] is Mus musculus. In words: Ability to inhibit Antitumor activity against PXN/109T/CC Human Ovarian Cracinoma xenograft in mice at dose 8 mg/kg by ip administration. It counts as functional, organism-based. On the set-up: dose 8 mg/kg. The essentials:
(§1)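 Human ovarian carcinoma xenografts were grown subcutaneously in female Balb C nude mice. Tumors were measured weekly until they doubled their starting volume. Growth delay is the difference in doubling time between treated and control tumors.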

In data set [2] the test system is A2780. In words: Resistant factor determined between IC50 of resistant line to that of parental A2780 cell line. It counts as functional, cell-based. The following applies: Homo sapiens. The essentials: (§2)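 Resistance factor is the IC50 in the cisplatin-resistant subline divided by the IC50 in its parent line. IC50s came from a 96 h SRB cytotoxicity assay run in quadruplicate wells.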

Data set [3] relates to 41M. In words: Resistant factor was determined between IC50 of cisplatin-resistant human tumor cell lines to that of […] cell line. It counts as functional, cell-based. A digest of the protocol: as §2
The subject of data set [4] is Mus musculus. The data set can be described thus: In Vivo Antitumor activity by ip administration against Murine ADJ/PC6 (sc) Plasmacytoma in mice. It counts as functional, organism-based. The following applies: Plasma. A digest of the protocol: (§3)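 ADJ/PC6 plasmacytoma (or its cisplatin-resistant subline) was implanted sc as 1 mm3 fragments. On day 20 mice received a single ip injection of drug as a sonicated suspension in arachis oil, at halving doses. Ten days later tumors were dissected and weighed against controls. […] Therapeutic index is MTD/ED90, alongside LD50.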

The subject of data set [5] is CH1. The data set can be described thus: Resistant factor, determined between IC50 of resistant line to that of CHcisR cell line. The class given is functional, cell-based. The following applies: Homo sapiens; CH1cisR. The essentials: as §2
The subject of data set [6] is Mus musculus. The data set can be described thus: Ability to inhibit Antitumor activity against PXN/109T/C Human Ovarian Cracinoma xenograft in mice at dose 10 mg/kg by ip administration. It counts as functional, organism-based. On the set-up: dose 10 mg/kg. A digest of the protocol:
as §1
In general terms: Xenograft models place foreign cells or tissue in a host animal.

Data set [7] has as its system Mus musculus. In words: Ability to inhibit Antitumor activity against PXN/109T/C Human Ovarian Cracinoma xenograft in mice at dose 4 mg/kg by ip administration. It counts as functional, organism-based. On the set-up: dose 4 mg/kg. A digest of the protocol:
as §1

Data set [8] has as its system Mus musculus. In words: Ability to inhibit Antitumor activity against PXN/109T/CC Human Ovarian Cracinoma xenograft in mice at dose 50 mg/kg by ip administration. It counts as functional, organism-based. On the set-up: dose 50 mg/kg. A digest of the protocol:
as §1

Data set [9] relates to Mus musculus. In words: Ability to inhibit Antitumor activity against PXN/109T/C Human Ovarian Cracinoma xenograft in mice at dose 20 mg/kg by ip administration. On the set-up: dose 20 mg/kg. The class given is functional, organism-based. The essentials:
as §1

The next data set deals with SK-OV-3. In words: In vitro antitumor activity against SK-OV-3 cell line. The class given is functional, cell-based, Homo sapiens. The essentials:
(§4)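 Human ovarian carcinoma monolayers were grown in DMEM with 10% FCS, insulin and hydrocortisone under 10% CO2. Cells were seeded at 5 × 10^3–1 × 10^4 per well and left to attach overnight. Drugs were freshly dissolved in 0.9% saline (1 mM or 500 μM stocks) and added to quadruplicate wells for 96 h. Cell mass was read by SRB staining. IC50 values are means of at least two experiments.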

Data set [10] deals with 41M. The data set can be described thus: In vitro antitumor activity against 41McisR cell line. It counts as functional, cell-based, Homo sapiens. The essentials: as §4
Data set [11] deals with Mus musculus. The data set can be described thus: In Vivo Antitumor activity against the acquired cisplatin-resistant ADJ/PC6 Plasmacytoma (ADJ/PC6cisR) in mice. It counts as ADME, organism-based.
Data set [12] relates to A2780. The data set can be described thus: In vitro antitumor activity against A2780cisR cell line. It counts as functional, cell-based, Homo sapiens. The essentials:
as §4

Data set [13] concerns CH1. The data set can be described thus: In vitro antitumor activity against CH1cisR cell line. It counts as functional, cell-based, Homo sapiens. The essentials: as §4
In data set [14] the test system is CH1. The data set can be described thus: (§5) In vitro antitumor activity against CH1 cell line. The class given is functional, cell-based, Homo sapiens. A digest of the protocol:
as §4

Data set [15] in a line: In vivo antitumor activity by i.p. administration against murine ADJ/PC6 (sc) plasmacytoma. The note with it: mouse, ip. The class given is ADME, organism-based.
For data set [16], the system named is A2780. In words: In vitro antitumor activity against A2780 cell line. It counts as functional, cell-based, Homo sapiens. The essentials:
as §4

Data set [17] concerns 41M. The data set can be described thus: In vitro antitumor activity against 41M cell line. The class given is functional, cell-based, Homo sapiens. The essentials: as §4
For data set [18], the system named is Mus musculus. The data set can be described thus: Ability to inhibit Antitumor activity against PXN/109T/C Human Ovarian Cracinoma xenograft in mice at dose 2 mg/kg by ip administration. On the set-up: dose 2 mg/kg. The class given is functional, organism-based. The essentials: as §1
In data set [19] the test system is Mus musculus. In words: Ability to inhibit Antitumor activity against HX/110 Human Ovarian Cracinoma xenograft in mice at dose 2 mg/kg by ip administration. The class given is functional, organism-based. Details: dose 2 mg/kg. A digest of the protocol: as §1
Data set [20] concerns Mus musculus. The data set can be described thus: Ability to inhibit Antitumor activity against SKOV-3 Human Ovarian Cracinoma xenograft in mice at dose 4 mg/kg by ip administration. The class given is functional, organism-based. Details: dose 4 mg/kg. A digest of the protocol:
as §1

For data set [21], the system named is Mus musculus. In words: Ability to inhibit Antitumor activity against PXN/100 Human Ovarian Cracinoma xenograft in mice at dose 2 mg/kg by ip administration. The class given is functional, organism-based. Details: dose 2 mg/kg. The essentials:
as §1

Data set [22] concerns Mus musculus. The data set can be described thus: Ability to inhibit Antitumor activity against OVCAR-3 Human Ovarian Cracinoma xenograft in mice at dose 2 mg/kg by ip administration. The class given is functional, organism-based. On the set-up: dose 2 mg/kg. The essentials:
as §1

In data set [23] the test system is Mus musculus. In words: Ability to inhibit Antitumor activity against PXN/109T/CC Human Ovarian Cracinoma xenograft in mice at dose 2 mg/kg by ip administration. The class given is functional, organism-based. Details: dose 2 mg/kg. A digest of the protocol:
as §1

Data set [24] deals with Mus musculus. In words: Ability to inhibit Antitumor activity against PXN/100 Human Ovarian Cracinoma xenograft in mice at dose 4 mg/kg by ip administration. It counts as functional, organism-based. Details: dose 4 mg/kg. A digest of the protocol:
as §1

Data set [25] concerns Mus musculus. The data set can be described thus: Ability to inhibit Antitumor activity against OVCAR-3 Human Ovarian Cracinoma xenograft in mice at dose 4 mg/kg by ip administration. It counts as functional, organism-based. Details: dose 4 mg/kg. The essentials:
as §1

Data set [26] relates to CH1. The description is as §5. It counts as functional, cell-based, Homo sapiens. A digest of the protocol:
as §4
This is another data set of the same source.

Data set [27] deals with Mus musculus. In words: In Vivo Antitumor activity by ip administration against Murine ADJ/PC6 (sc) Plasmacytoma in mice; - = 90% tumor inhibition not obtained. It counts as functional, organism-based. The note with it: Plasma. A digest of the protocol:
as §3

On to “trans-a-Ammine-b,d-dichloro-c,e-dihydroxo-f-(N-methylcyclohexylamine)-platinium (IV)”, for which the Growth delay in the data set on Mus musculus [1] was found to be 1.1 days. Moreover, the RF in the data set with A2780 [2] stood at 3.7; with 41M [3] it was 0.7; in the data set with CH1 [5], 2.2. In the data set on Mus musculus [4], this substance had an ED90 of 9.4 mg/kg.
In the data set on Mus musculus [6], “trans-a-ammine-b,d-dichloro-f-(2-methyl1-2-propylamine)-c,e-dihydroxoplatinium (IV) [listing 1 of 2 here]” came in with a Growth delay of 13.4 days. Also, the ED90 in the data set with Mus musculus [4] was 4.9 mg/kg and 4.7 mg/kg.
In the case of “trans-a-Ammine-b,d-dichloro-c,e-dihydrooxy-f-(Morphiline)-platinium (IV)”, the RF in the data set on A2780 [2] came out at 4.3; in the data set with 41M [3], 2.1; with CH1 [5], 1.6. The substance further had an ED90 in the data set with Mus musculus [4] of 94 mg/kg.
The matching figures for “trans-a-ammine-b,d-dichloro-f-(cyclohexylamine)-c,e-bis-(ethylcarbamato)platinium (IV)”: 3.3, 0.7, 1.2 and 185 mg/kg.
For “trans-Amminetetrachloro(quinuclidine)-platinium (IV)”, the RF with A2780 [2] turned out to be 1.1; in the data set with 41M [3], 1; in the data set on CH1 [5] it was 1. The Growth delay with Mus musculus [7] was found to be 0 days.
Turning to “trans-a,f-Dichloro-b,d-bis(cyclohexylamine)-c,e-dihydroxo-platinium (IV)”, the RF in the data set with A2780 [2] was determined as 4; with 41M [3], 1.5; in the data set on CH1 [5], 1.1. In the data set with Mus musculus [8], the Growth delay came to 1.8 days. Also, the ED90 in the data set on Mus musculus [4] amounted to 40 mg/kg.
On to “trans-a-Ammine-b,d-dichloro-c,e-dihydroxy-f-(benzylamine)-platinium (IV)”, for which the RF with A2780 [2] came out at 4; in the data set with 41M [3] it was 1; in the data set with CH1 [5], 1.7. The substance further came in with a Growth delay in the data set with Mus musculus [9] of 8.3 days. In the data set with Mus musculus [4], this substance came in with an ED90 of 22 mg/kg.
By pIC50 is commonly meant the negative decadic logarithm of the IC50, by convention in mol/L. The term LD50 denotes the dose expected to kill half of the subjects tested. Consider CISPLATIN, for which the negative-log IC50 (pIC50) in the data set with SK-OV-3 is 5.36; in the data set with 41M [10], 5.92; in the data set with A2780 [12] it was 5.28; with CH1 [13] it was 6.15; in the data set with CH1 [14], 6.96; with A2780 [16], 6.48. Further, in the data set with 41M [17], the negative logarithm of the IC50 (pIC50) is 6.59. The results for the LD50 (in the data set with Mus musculus [11]; in [15]) were 11 mg/kg and 11.3 mg/kg, respectively.
Take “trans-a-ammine-b,d-dichloro-f-(cyclohexylamine)-c,e-dihydroxoplatinium (IV)”: the Growth delay in the data set on Mus musculus [18] was 17 days; with Mus musculus [19] it was 25.5 days; in the data set on Mus musculus [20] it was 7 days; in the data set with Mus musculus [21], 23.9 days; in the data set on Mus musculus [22], 12 days; in the data set with Mus musculus [23] it was 5.4 days. The Growth delay in the data set on Mus musculus [24] was determined as 63.7 days; in the data set on Mus musculus [25] it was 16.8 days.
“trans-a-ammine-b,d-dichloro-f-(2-methyl1-2-propylamine)-c,e-dihydroxoplatinium (IV) [listing 2 of 2 here]”: the pIC50 is 4.47 and 5.33 with SK-OV-3; 5.10 and 6.05 in the data set on 41M [10]; 5.07 and 5.38 in the data set with A2780 [12]; 5.47 and 5.79 in the data set on CH1 [13]; 5.96 in the data set with CH1 [26]; 6.13 with CH1 [14]. In addition, the pIC50 was 6.10 and 6.68 in the data set with A2780 [16]; 5.35 and 5.96 in the data set with 41M [17]. Moreover, the LD50 in data set [15] was 35.5 mg/kg and 35 mg/kg.
Consider TRANSPLATIN, for which the ED90 entry with Mus musculus [27] was “inactive”.

These data come from ChEMBL document CHEMBL1128497, “Synthesis and in vitro and in vivo antitumor activity of a series of trans platinum antitumor complexes” (J Med Chem, 1995).
